Reference: ChEMBL document CHEMBL3580635, “9-Hydroxycanthin-6-one, a β-Carboline Alkaloid from Eurycoma longifolia, Is the First Wnt Signal Inhibitor through Activation of Glycogen Synthase Kinase 3β without Depending on Casein Kinase 1α” (J Nat Prod, 2015)
The source made the active and inactive calls. No cut-off for these calls is given here.

Key:
[1] = target: T1, Glycogen synthase kinase-3 beta (Homo sapiens, UniProt P49841); experiment: Activation of GSK-3beta in HEK293 cells assessed as suppression of TCF/beta-catenin transcriptional activity after 24 hrs by SuperTOPFlash reporter gene assay; format: cell-based
How it was run: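 STF/293 cells (293 cells stably carrying SuperTOPFlash, seven LEF/TCF sites) seeded 3 × 10^4/well; 24 h later given compound plus LiCl (final 15 mM) for 24 h. Cells lysed and firefly luciferase read, compared with no-compound control. DMSO final below 0.1%. At least triplicate; mean ± SE, n = 3.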

[2] = tested on: HEK293; experiment: Cytotoxicity against HEK293 cells transfected with SuperTOPFlash reporter gene assessed as cell viability at 10 to 40 uM after 24 hrs by fluorescence assay; format: cell-based; settings: human, hek293, 24 h
How it was run: (§1)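 STF/293 cells seeded 3 × 10^4/well, grown 24 h, then exposed 24 h to compound diluted in medium (DMSO final below 0.1%). Cells washed, then given fluorescein diacetate 10 μg/mL in PBS for 1 h at 37 °C. Fluorescence read at ex 485/em 538 nm. Mean ± SE, n = 3.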

[3] = tested on: HEK293; experiment: Cytotoxicity against HEK293 cells assessed as cell viability after 24 hrs by fluorescence assay; format: cell-based; settings: Homo sapiens, HEK293, 24 h
[4] = tested on: HEK-293T; experiment: Cytotoxicity against HEK293T cells assessed as cell viability after 24 hrs by fluorescence assay; format: cell-based; settings: Homo sapiens
[5] = tested on: RKO; experiment: Cytotoxicity against Wnt-independent human RKO cells assessed as cell viability after 24 hrs by fluorescence assay; format: functional, cell-based
[6] = tested on: HCT-116; experiment: Cytotoxicity against Wnt-dependent human HCT116 cells assessed as cell viability after 24 hrs by fluorescence assay; format: functional, cell-based; settings: HCT-116, 24 h
[7] = Cytotoxicity against Wnt-dependent human DLD1 cells assessed as cell viability after 24 hrs by fluorescence assay; format: functional, cell-based; settings: DLD-1, 24 h
[8] = tested on: SW480; experiment: Cytotoxicity against Wnt-dependent human SW480 cells assessed as cell viability after 24 hrs by fluorescence assay; settings: SW480, 24 h
[9] = tested on: HEK293; experiment: Cytotoxicity against HEK293 cells transfected with SuperTOPFlash reporter gene assessed as cell viability at 2.5 to 10 uM after 24 hrs by fluorescence assay; format: cell-based; settings: human, hek293, 24 h; how it was run: as §1
[10] = organism: Danio rerio; experiment: Activation of GSK-3beta in zebrafish embryo assessed as reduction of pigment cells on tail at 300 uM measured 4 to 30 hrs post fertilization
[11] = target: T1, Glycogen synthase kinase-3 beta; experiment: Activation of GSK-3beta in human SW480 cells assessed as downregulation of beta-catenin expression in cytosolic fraction at 10 to 30 uM after 24 hrs by Western blot analysis; format: cell-based
How it was run: (§2)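 SW480 cells, 1 × 10^6 per 90 mm dish, treated 24 h after seeding for 24 h. Whole-cell lysates made in Triton/deoxycholate buffer with phosphatase and protease inhibitors; cytosolic and nuclear fractions prepared by NE-PER. Proteins run on 10% SDS-PAGE, blotted to PVDF, probed, detected by ECL. Bands normalized to β-actin or histone H1.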
Target sequence in this assay (P49841 whole entry, looked up): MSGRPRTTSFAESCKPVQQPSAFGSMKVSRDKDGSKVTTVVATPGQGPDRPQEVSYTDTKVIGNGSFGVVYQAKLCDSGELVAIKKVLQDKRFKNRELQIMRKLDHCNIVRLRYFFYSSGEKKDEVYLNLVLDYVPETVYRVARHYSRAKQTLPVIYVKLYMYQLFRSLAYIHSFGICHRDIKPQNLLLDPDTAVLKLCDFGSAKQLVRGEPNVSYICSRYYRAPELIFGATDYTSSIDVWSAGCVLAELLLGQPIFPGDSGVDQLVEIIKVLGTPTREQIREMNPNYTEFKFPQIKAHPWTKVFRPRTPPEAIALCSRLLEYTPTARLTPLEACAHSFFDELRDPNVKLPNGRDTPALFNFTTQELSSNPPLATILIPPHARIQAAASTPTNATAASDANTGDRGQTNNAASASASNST

[12] = target: T1, Glycogen synthase kinase-3 beta; experiment: Activation of GSK-3beta in human SW480 cells assessed as downregulation of beta-catenin expression in nuclear fraction at 10 to 30 uM after 24 hrs by Western blot analysis; format: cell-based; how it was run: as §2
Target sequence in this assay (P49841 whole entry, looked up): as above

[13] = target: T1, Glycogen synthase kinase-3 beta; experiment: Activation of GSK-3beta in human SW480 cells assessed as increase in phosphorylation of beta-catenin at Ser33 at 10 to 30 uM after 24 hrs by Western blot analysis; format: cell-based; how it was run: as §2
Target sequence in this assay (P49841 whole entry, looked up): as above

[14] = target: T1, Glycogen synthase kinase-3 beta; experiment: Activation of GSK-3beta in human SW480 cells assessed as increase in phosphorylation of beta-catenin at Ser37 at 10 to 30 uM after 24 hrs by Western blot analysis; format: cell-based; how it was run: as §2
Target sequence in this assay (P49841 whole entry, looked up): as above

[15] = target: T1, Glycogen synthase kinase-3 beta; experiment: Activation of GSK-3beta in human SW480 cells assessed as increase in phosphorylation of beta-catenin at Thr41 at 10 to 30 uM after 24 hrs by Western blot analysis; format: cell-based; how it was run: as §2
Target sequence in this assay (P49841 whole entry, looked up): as above

[16] = target: Casein kinase I isoform alpha (Homo sapiens) (UniProt P48729); experiment: Effect on CK1alpha in human SW480 cells assessed as change in phosphorylation of beta-catenin at Ser45 at 10 to 30 uM after 24 hrs by Western blot analysis; format: cell-based; how it was run: as §2
Casein kinase I isoform alpha (Homo sapiens), sequence (P48729 2-337 limits assumed): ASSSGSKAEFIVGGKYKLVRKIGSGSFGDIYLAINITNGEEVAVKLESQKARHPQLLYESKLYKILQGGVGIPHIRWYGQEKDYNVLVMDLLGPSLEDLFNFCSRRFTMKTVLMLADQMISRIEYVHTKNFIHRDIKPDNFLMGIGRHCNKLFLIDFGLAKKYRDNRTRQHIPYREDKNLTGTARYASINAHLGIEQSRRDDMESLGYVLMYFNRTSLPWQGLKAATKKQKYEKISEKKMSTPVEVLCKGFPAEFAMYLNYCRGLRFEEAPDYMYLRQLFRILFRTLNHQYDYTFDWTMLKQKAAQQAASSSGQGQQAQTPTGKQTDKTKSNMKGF

[17] = tested on: SW480; experiment: Effect on CK1alpha expression in human SW480 cells at 10 to 30 uM after 24 hrs by Western blot analysis; format: functional, cell-based; how it was run: as §2
[18] = tested on: SW480; experiment: Effect on GSK-3beta expression in human SW480 cells at 10 to 30 uM after 24 hrs by Western blot analysis; format: functional, cell-based; how it was run: as §2
[19] = target: T1, Glycogen synthase kinase-3 beta; experiment: Activation of GSK-3beta in human SW480 cells assessed as increase in phosphorylation of beta-catenin at Ser33 at 30 uM after 24 hrs by Western blot analysis in presence of control siRNA; format: cell-based
How it was run: (§3)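 SW480 cells, 1 × 10^5/well, grown 24 h, then transfected for 3 h with control or GSK3β siRNA (10 pmol, Lipofectamine 2000). Compound then added in DMEM/10% FBS for 24 h. Whole-cell lysates Western blotted, normalized to β-actin.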
Target sequence in this assay (P49841 whole entry, looked up): as the sequence (P49841 whole entry, looked up) above

[20] = target: T1, Glycogen synthase kinase-3 beta; experiment: Activation of GSK-3beta in human SW480 cells assessed as increase in phosphorylation of beta-catenin at Ser37 at 30 uM after 24 hrs by Western blot analysis in presence of control siRNA; format: cell-based; how it was run: as §3
[21] = target: T1, Glycogen synthase kinase-3 beta; experiment: Activation of GSK-3beta in human SW480 cells assessed as increase in phosphorylation of beta-catenin at Thr41 at 30 uM after 24 hrs by Western blot analysis in presence of control siRNA; format: cell-based; how it was run: as §3
[22] = target: T1, Glycogen synthase kinase-3 beta; experiment: Activation of GSK-3beta in human SW480 cells assessed as increase in phosphorylation of beta-catenin at Ser33 at 30 uM after 24 hrs by Western blot analysis in presence of GSK-3beta siRNA; format: cell-based; how it was run: as §3
[23] = target: T1, Glycogen synthase kinase-3 beta; experiment: Activation of GSK-3beta in human SW480 cells assessed as increase in phosphorylation of beta-catenin at Ser37 at 30 uM after 24 hrs by Western blot analysis in presence of GSK-3beta siRNA; format: cell-based; how it was run: as §3
[24] = target: T1, Glycogen synthase kinase-3 beta; experiment: Activation of GSK-3beta in human SW480 cells assessed as increase in phosphorylation of beta-catenin at Thr41 at 30 uM after 24 hrs by Western blot analysis in presence of GSK-3beta siRNA; format: cell-based; how it was run: as §3
[25] = target: T1, Glycogen synthase kinase-3 beta; experiment: Inhibition of GSK-3beta phosphorylation at Ser9 in human SW480 cells at 30 uM after 24 hrs by Western blot analysis in presence of control and GSK-3beta siRNA; format: cell-based; how it was run: as §3
[26] = organism: Danio rerio; experiment: Activation of GSK-3beta in zebrafish embryo assessed as reduction of BIO-induced eyeless phenotype appearance at 100 uM measured 4 to 30 hrs post fertilization; set-up: scale not given: the % may be the effect or the level left
How it was run: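 Zebrafish embryos exposed 4–30 hpf at 28.5 °C in E3 medium to BIO (0.5 μM) alone or BIO plus compound (100 μM), then examined under a stereomicroscope.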

[27] = target: T1, Glycogen synthase kinase-3 beta; experiment: Activation of GSK-3beta in human SW480 cells assessed as increase in phosphorylation of beta-catenin at Ser33 at 30 uM after 24 hrs by Western blot analysis in presence of CK1alpha siRNA; format: cell-based
How it was run: (§4)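 SW480 cells, 5 × 10^4/well, grown 24 h, then transfected for 6 h with control or CK1α siRNA (10 pmol, Lipofectamine 2000). Compound then added in DMEM/10% FBS for 24 h. Whole-cell lysates Western blotted, normalized to β-actin.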

[28] = target: T1, Glycogen synthase kinase-3 beta; experiment: Activation of GSK-3beta in human SW480 cells assessed as increase in phosphorylation of beta-catenin at Ser37 at 30 uM after 24 hrs by Western blot analysis in presence of CK1alpha siRNA; format: cell-based; how it was run: as §4
[29] = target: T1, Glycogen synthase kinase-3 beta; experiment: Activation of GSK-3beta in human SW480 cells assessed as increase in phosphorylation of beta-catenin at Thr41 at 30 uM after 24 hrs by Western blot analysis in presence of CK1alpha siRNA; format: cell-based; how it was run: as §4
[30] = target: T1, Glycogen synthase kinase-3 beta; experiment: Inhibition of GSK-3beta phosphorylation at Ser9 in human SW480 cells at 30 uM after 24 hrs by Western blot analysis in presence of CK1alpha siRNA; format: cell-based; how it was run: as §4
[31] = tested on: HEK293; experiment: Cytotoxicity against HEK293 cells transfected with SuperTOPFlash reporter gene assessed as cell viability at 5 to 20 uM after 24 hrs by fluorescence assay; format: cell-based; settings: human, hek293, 24 h; how it was run: as §1
[32] = Activation of GSK-3beta in zebrafish embryo assessed as suppression of Wnt/beta-catenin signaling pathway at 300 uM measured 10 to 24 hrs post fertilization by TOPdGFP reporter gene-based fluorescence microscopic analysis in presence of MO, p53 MO; settings: Danio rerio
How it was run: (§5)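 TOPdGFP transgenic zebrafish embryos injected at the one- or two-cell stage with 5 ng control or p53 morpholino. Exposed 10–24 hpf at 28.5 °C in E3 medium containing 300 μM compound. TOPdGFP in the midbrain tectum imaged by fluorescence microscopy; apoptotic cells detected by TUNEL kit.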

[33] = organism: Danio rerio; experiment: Induction of apoptosis in zebrafish embryo at 300 uM measured 10 to 24 hrs post fertilization by TUNEL assay in presence of MO, p53 MO; format: organism-based; settings: in vivo; how it was run: as §5
[34] = organism: Danio rerio; experiment: Activation of GSK-3beta in zebrafish embryo assessed as suppression of zic2a gene expression in midbrain tectum at 300 uM measured 4 to 24 hrs post fertilization by in situ hybridization method in presence of MO, p53 MO; format: tissue-based
[35] = organism: Danio rerio; experiment: Activation of GSK-3beta in zebrafish embryo assessed as suppression of mitf gene expression in neural crest cells at 300 uM measured 24 hrs post fertilization by in situ hybridization method in presence of MO, p53 MO; format: cell-based

In the case of O=c1ccc2nccc3c4ccc(O[C@@H]5O[C@H](CO)[C@@H](O)[C@H](O)[C@H]5O)cc4n1c23, the Activity [1] is reported as “Dose-dependent effect”, the IC50 [1] is reported as 11.6 µM and the Activity [2] is reported as “Non-toxic”. For the same molecule, the IC50 [3] was 36.7 µM, the IC50 [4] was > 40 µM and the IC50 [5] was > 40 µM. For the same molecule, the IC50 [6] was > 40 µM, the IC50 [7] was > 40 µM and the IC50 [8] was > 40 µM.

With CC(=O)O[C@@H]1C[C@H]2C(C)(C)C(=O)C=C[C@]2(C)[C@H]2CC[C@]3(C)C(=CC[C@H]3[C@H]3COC(=O)C3)[C@@]21C the Activity [1] was “Dose-dependent effect”, the IC50 [1] was 3 µM and the Activity [9] was “Non-toxic”. For the same molecule, the IC50 [3] was 31.2 µM, the IC50 [4] was > 40 µM and the IC50 [5] was 26.4 µM. It also gave an IC50 [6] of 24.4 µM, an IC50 [7] of 31.7 µM and an IC50 [8] of 11.2 µM.

For O=c1ccc2nccc3c4ccc(O)cc4n1c23, the Activity [10] was “Active”, the Activity [11] was “Active” and the Activity [12] was “Active”. The Activity [13] was “Active”, the Activity [14] was “Active” and the Activity [15] was “Active”. For the same molecule, the Activity [16] was “inactive”, the Activity [17] was “inactive” and the Activity [18] was “inactive”. For the same molecule, the Activity [19] was “Active”, the Activity [20] was “Active” and the Activity [21] was “Active”. The Activity [22] was “inactive”, the Activity [23] was “inactive” and the Activity [24] was “inactive”. The inhibition [25] was “Active”, the Activity [26] was 46% and the Activity [27] was “Active”. The Activity [28] was “Active”, the Activity [29] was “Active” and the inhibition [30] was “Active”. For the same molecule, the Activity [1] was “Dose-dependent effect”, the IC50 [1] was 6.8 µM and the Activity [31] was “Non-toxic”. For the same molecule, the IC50 [3] was 36.7 µM, the IC50 [4] was > 40 µM and the IC50 [5] was > 40 µM. For the same molecule, the IC50 [6] was 30 µM, the IC50 [7] was > 40 µM and the Activity [32] was “Active”. The Activity [33] was “Non-toxic”, the Activity [34] was “Active” and the Activity [35] was “Active”. For the same molecule, the IC50 [8] was 17.4 µM.
